Measured values: ChEMBL document CHEMBL1133118 (J Med Chem, 2000)
Values belong to the compound of their own block, whether it stands above or below them.

Key:
[1] = biological target: Adenosine receptors; A2b & A3 (Homo sapiens) (UniProt P29275+P0DMS8); assay: Ratio of binding affinity of human A2B receptor to that of human A3 receptor; type: protein assay
In short: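 Ki ratio, n=3-6, 6–8 concentrations. A2B in HEK-293 membranes (20 μg): 40 nM [3H]DPCPX, 50 mM Tris HCl, 10 mM MgCl2, 1 mM EDTA, 0.1 mM benzamidine pH 7.4, 2 IU/mL adenosine deaminase, 60 min at 25 °C, nonspecific with 100 μM NECA. A3 in CHO membranes (50 μg): 1 nM [3H]MRE3008-F20, 120 min at 4 °C.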

Adenosine receptor A3 [2] = biological target: T1, Adenosine receptor A3 (Homo sapiens, UniProt P0DMS8); assay: Inhibition of cAMP accumulation in CHO cells expressing human adenosine A3 receptor; type: functional, cell-based
T1 sequence (P0DMS8 whole entry): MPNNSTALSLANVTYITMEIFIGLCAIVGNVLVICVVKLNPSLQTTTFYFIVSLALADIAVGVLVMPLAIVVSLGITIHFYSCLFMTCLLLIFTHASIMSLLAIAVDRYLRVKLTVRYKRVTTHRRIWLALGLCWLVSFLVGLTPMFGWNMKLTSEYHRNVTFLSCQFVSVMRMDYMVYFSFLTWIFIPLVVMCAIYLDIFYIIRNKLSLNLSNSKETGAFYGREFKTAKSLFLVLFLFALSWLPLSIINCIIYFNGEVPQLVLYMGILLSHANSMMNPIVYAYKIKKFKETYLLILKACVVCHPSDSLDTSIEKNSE

[3] = biological target: T2, Adenosine receptor A3 (Homo sapiens) (UniProt P0DMS8); assay: Percentage of blockade by 1 uM of the inhibition by 100 nM IB-MECA-inhibited cAMP accumulation in CHO cells expressing human adenosine A3 receptor.; type: functional, cell-based
T2 sequence (whole entry): T1 sequence (P0DMS8 whole entry)
In short: (§1)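 CHO cells stably expressing human A3 receptor; membranes in 50 mM Tris HCl, 10 mM MgCl2, 1 mM EDTA pH 7.4 with 5 μM GTP, 0.5 mM […] and 2.0 IU/mL adenosine deaminase. Preincubated 10 min at 37 °C, then IB-MECA (100 nM) and/or antagonist with 1 mM ATP and 10 μM forskolin for 10 min. Boiled 2 min. cAMP read by [3H]cAMP competition with adrenal binding protein.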

Adenosine receptor A1 [4] = biological target: T3, Adenosine receptor A1 (Homo sapiens, UniProt P30542); assay: Displacement of [3H]-DPCPX from human adenosine A1 receptor expressed in CHO cells; range 6.9-9.7; type: cell-based
T3 sequence (P30542 whole entry): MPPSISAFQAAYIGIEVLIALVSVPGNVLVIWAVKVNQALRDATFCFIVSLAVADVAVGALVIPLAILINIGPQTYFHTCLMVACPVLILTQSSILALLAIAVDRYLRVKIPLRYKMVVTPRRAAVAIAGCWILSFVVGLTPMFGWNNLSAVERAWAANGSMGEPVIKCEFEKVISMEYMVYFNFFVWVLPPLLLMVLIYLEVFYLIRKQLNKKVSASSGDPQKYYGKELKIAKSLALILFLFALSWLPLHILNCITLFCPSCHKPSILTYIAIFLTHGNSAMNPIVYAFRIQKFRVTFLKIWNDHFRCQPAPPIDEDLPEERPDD

Adenosine receptor A2b [5] = biological target: T4, Adenosine receptor A2b (Homo sapiens, UniProt P29275); assay: Displacement of [3H]DPCPX from Adenosine A2b receptor expressed in HEK-293 cells; range 23-40
T4 sequence (P29275 whole entry): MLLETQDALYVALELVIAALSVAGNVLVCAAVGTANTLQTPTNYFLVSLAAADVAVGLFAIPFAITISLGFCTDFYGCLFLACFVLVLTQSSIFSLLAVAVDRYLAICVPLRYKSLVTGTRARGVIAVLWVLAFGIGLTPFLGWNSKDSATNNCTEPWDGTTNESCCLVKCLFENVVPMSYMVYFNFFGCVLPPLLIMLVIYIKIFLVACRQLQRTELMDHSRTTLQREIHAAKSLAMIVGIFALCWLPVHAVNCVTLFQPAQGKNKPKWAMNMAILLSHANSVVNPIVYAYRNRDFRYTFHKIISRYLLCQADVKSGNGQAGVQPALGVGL

[6] = biological target: Adenosine receptors; A1 & A3 (Homo sapiens) (UniProt P30542+P0DMS8); assay: Ratio of binding affinity of human A1 receptor to that of human A3 receptor; type: protein assay
In short: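 Ki ratio from displacement in CHO membranes, 6–8 concentrations, n=3-6, filtration counting. A1: 1 nM [3H]DPCPX, 50 μg protein, 120 min at 25 °C, nonspecific with 10 μM CHA. A3: 1 nM [3H]MRE3008-F20, 50 μg protein, Tris/10 mM MgCl2 pH 7.4, 120 min at 4 °C, nonspecific with 1 μM MRE3008-F20.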

Adenosine receptor A2a [7] = biological target: T5, Adenosine receptor A2a (Homo sapiens, UniProt P29274); assay: Displacement of [3H]-SCH- 58261 from human adenosine A2A receptor expressed in CHO cells; range 8.7-10.5; type: cell-based
Adenosine receptor A2b [8] = biological target: T4, Adenosine receptor A2b; assay: Displacement of [3H]DPCPX from Adenosine A2b receptor expressed in […]; range 1531-1920; type: cell-based
Adenosine receptor A1 [9] = biological target: T3, Adenosine receptor A1; assay: Displacement of [3H]DPCPX from human adenosine A1 receptor expressed in CHO cells; range 632-1003; type: cell-based
[10] = biological target: T2, Adenosine receptor A3 (Homo sapiens); assay: Percent reversal of 100 nM IB-MECA-inhibited cAMP accumulation in CHO cells expressing human adenosine A3 receptor at 1 uM; range 63-110; type: functional, cell-based; in short: as §1
Adenosine receptor A2a [11] = biological target: T5, Adenosine receptor A2a; assay: Displacement of [3H]-SCH- 58261 from human adenosine A2A receptor expressed in CHO cells; range 461-645; type: cell-based
Adenosine receptor A3 [12] = biological target: T1, Adenosine receptor A3; assay: Inhibition of cAMP accumulation in CHO cells expressing human adenosine A3 receptor; range 5.1-8.9; type: functional, cell-based; in short: as §1
Adenosine receptor A3 [13] = biological target: T1, Adenosine receptor A3; assay: Displacement of [3H]MRE3008-F20 from human adenosine A3 receptor expressed in CHO cells; range 0.63-1.00; type: cell-based
[14] = biological target: T2, Adenosine receptor A3 (Homo sapiens); assay: Percent reversal of 100 nM IB-MECA-inhibited cAMP accumulation in CHO cells expressing human adenosine A3 receptor at 1 uM; range 26-54; type: functional, cell-based; in short: as §1
Adenosine receptor A3 [15] = biological target: T1, Adenosine receptor A3; assay: Displacement of [3H]MRE3008-F20 from human adenosine A3 receptor expressed in CHO cells; range 50-61; type: cell-based
Adenosine receptor A2a [16] = biological target: T5, Adenosine receptor A2a; assay: Displacement of [3H]-SCH- 58261 from human adenosine A2A receptor expressed in CHO cells; range 85-140; type: cell-based
Adenosine receptor A1 [17] = biological target: T3, Adenosine receptor A1; assay: Displacement of [3H]DPCPX from human adenosine A1 receptor expressed in CHO cells; range 329-375; type: cell-based
Adenosine receptor A2b [18] = biological target: T4, Adenosine receptor A2b; assay: Displacement of [3H]DPCPX from Adenosine A2b receptor expressed in […]; range 70-94; type: cell-based
Adenosine receptor A2b [19] = biological target: T4, Adenosine receptor A2b; assay: Displacement of [3H]DPCPX from Adenosine A2b receptor expressed in CHO cells; range 35-45; type: cell-based; details: in the assay text read “HEK-293 cells” for “CHO cells”
In short: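 Human recombinant A2B receptor was expressed in HEK-293 cell membranes (20 μg protein). Incubated with 40 nM [3H]DPCPX in 50 mM Tris HCl, 10 mM MgCl2, 1 mM EDTA, 0.1 mM benzamidine, pH 7.4, with 2 IU/mL adenosine deaminase, at least 6–8 test concentrations, 60 min, 25 °C. Nonspecific binding was taken with 100 μM NECA; n=3-6.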

Adenosine receptor A2a [20] = biological target: T5, Adenosine receptor A2a; assay: Displacement of [3H]-SCH- 58261 from human adenosine A2A receptor expressed in CHO cells; range 1.90-3.37; type: cell-based
Adenosine receptor A3 [21] = biological target: T1, Adenosine receptor A3; assay: biochemical
[22] = biological target: T2, Adenosine receptor A3 (Homo sapiens); details: CHO, 1 uM
Adenosine receptor A3 [23] = biological target: T1, Adenosine receptor A3; assay: Inhibition of cAMP accumulation in CHO cells expressing human A3 adenosine receptor; type: functional, cell-based
Adenosine receptor A1 [24] = biological target: T3, Adenosine receptor A1; assay: Displacement of [3H]DPCPX from human adenosine A1 receptor expressed in CHO cells; range 365-550; type: cell-based
Adenosine receptor A2b [25] = biological target: T4, Adenosine receptor A2b; assay: Displacement of [3H]DPCPX from Adenosine A2b receptor expressed in […]; range 332-369; type: cell-based
Adenosine receptor A2a [26] = biological target: T5, Adenosine receptor A2a; assay: Displacement of [3H]-SCH- 58261 from human adenosine A2A receptor expressed in CHO cells; range 484-558; type: cell-based
In short: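 Membranes from CHO cells stably expressing human A2A receptor, grown in DMEM/F12 without nucleosides, resuspended in 50 mM Tris HCl, 10 mM MgCl2, pH 7.4; 50 μg protein/assay. Competition with [3H]SCH 58261 at 6–8 or more compound concentrations, 60 min at 25 °C; nonspecific binding with 50 μM NECA. Filtration on GF/B filters, scintillation counting; n=3-6.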

Adenosine receptor A3 [27] = biological target: T1, Adenosine receptor A3; assay: Displacement of [3H]MRE3008-F20 from human adenosine A3 receptor expressed in CHO cells; range 0.08-0.27; type: cell-based

T5 sequence (P29274 whole entry): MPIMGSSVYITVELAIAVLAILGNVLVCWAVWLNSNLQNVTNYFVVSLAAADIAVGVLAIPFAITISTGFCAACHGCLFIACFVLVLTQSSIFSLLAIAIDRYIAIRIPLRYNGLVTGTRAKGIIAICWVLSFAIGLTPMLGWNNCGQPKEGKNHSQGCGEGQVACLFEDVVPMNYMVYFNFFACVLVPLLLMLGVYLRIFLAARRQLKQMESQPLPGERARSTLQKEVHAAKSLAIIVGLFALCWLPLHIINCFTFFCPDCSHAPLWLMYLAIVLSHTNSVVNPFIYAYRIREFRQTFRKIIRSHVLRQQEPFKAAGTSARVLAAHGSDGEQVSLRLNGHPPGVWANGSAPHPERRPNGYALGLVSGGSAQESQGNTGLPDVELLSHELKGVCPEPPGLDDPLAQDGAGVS

SMILES: COc1ccc(NC(=O)Nc2nc3nn(C(C)(C)C)cc3c3nc(-c4ccco4)nn23)cc1
Ratio [1]: 2140 | Ki (Adenosine receptor A2b [8]): 1720 nM | Ki (Adenosine receptor A1 [9]): 796 nM | inhibition [10]: 84% | Ki (Adenosine receptor A2a [11]): 545 nM | Ratio [6]: 995 | IC50 (Adenosine receptor A3 [12]): 6.8 nM | Ki (Adenosine receptor A3 [13]): 0.8 nM

SMILES: CCCn1cc2c(nc(N)n3nc(-c4ccco4)nc23)n1
Ratio [1]: 0.095 | inhibition [3]: 23% | Ki (Adenosine receptor A2b [19]): 39 nM | Ki (Adenosine receptor A2a [20]): 2.51 nM | Ratio [6]: 0.024 | Ki (Adenosine receptor A3 [21]): 408 nM

SMILES: COc1ccc(NC(=O)Nc2nc3n[nH]cc3c3nc(-c4ccco4)nn23)cc1
inhibition [22]: 98% | Ratio [1]: 2500 | IC50 (Adenosine receptor A3 [23]): 1.8 nM | Ki (Adenosine receptor A1 [24]): 448 nM | Ki (Adenosine receptor A2b [25]): 350 nM | Ki (Adenosine receptor A2a [26]): 520 nM | Ratio [6]: 3200 | Ki (Adenosine receptor A3 [27]): 0.14 nM

Further lines, results first:

Ratio [1]: 157 | IC50 (Adenosine receptor A3 [2]): 2.4 nM | inhibition [3]: 95% | Ki (Adenosine receptor A1 [4]): 8.1 nM | Ki (Adenosine receptor A2b [5]): 30 nM | Ratio [6]: 54 | Ki (Adenosine receptor A2a [7]): 9.5 nM
SMILES: O=C(Nc1cccc(Cl)c1)Nc1nc2ccc(Cl)cc2c2nc(-c3ccco3)nn12

Ratio [1]: 1.47 | inhibition [14]: 38% | Ki (Adenosine receptor A3 [15]): 55 nM | Ki (Adenosine receptor A2a [16]): 110 nM | Ki (Adenosine receptor A1 [17]): 352 nM | Ratio [6]: 6.4 | Ki (Adenosine receptor A2b [18]): 81 nM
SMILES: CC(C)=CCn1cc2c(nc(NC(=O)Nc3cccc(Cl)c3)n3nc(-c4ccco4)nc23)n1
